The IC50 is the concentration needed to halve the response being measured.

This is an account of results in ChEMBL document CHEMBL4145525, “Machine learning prioritizes synthesis of primaquine ureidoamides with high antimalarial activity and attenuated cytotoxicity” (Eur J Med Chem, 2018).

The nature of data set [1]: Selectivity index, ratio of IC50 for rat L6 cells to IC50 for erythrocytic stage of Plasmodium falciparum NF54. In kind it is toxicity. Particulars: read-out: Ratio IC50. In short, it runs like this:
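Ratio of the L6 cytotoxicity IC50 to the IC50 against P. falciparum NF54.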

The subject of a further data set is Plasmodium falciparum. Kind of data set: Antiplasmodial activity against erythrocytic stage of Plasmodium falciparum NF54 assessed as reduction in [3H]hypoxanthine incorporation after 48 hrs by liquid scintillation counting method. In kind it is functional, organism-based. In short, it runs like this:
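Asexual blood-stage NF54 grown in hypoxanthine-free RPMI 1640 with HEPES, NaHCO3, neomycin and Albumax, using washed human A+ erythrocytes at 2.5% hematocrit and 0.3% parasitemia. Compounds were made as 10 mg/ml DMSO stocks and run as eleven 3-fold dilutions, 100 to 0.002 µg/ml. Incubation at 37 °C in 4% CO2, 3% O2, 93% N2. After 48 h, 0.5 µCi 3H-hypoxanthine was added for a further 24 h, then harvested and scintillation counted. IC50 by linear interpolation of sigmoidal curves; averages of 2–3 independent experiments.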

The next data set relates to L6. Kind of data set: Cytotoxicity against rat L6 cells assessed as reduction in cell viability after 70 hrs by Alamar blue assay. In kind it is cell-based. Particulars: L6, 70 h. A digest of the protocol: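 L6 rat skeletal myoblasts were plated at 4000 cells/well in RPMI 1640 with L-glutamine and 10% FBS. Eleven 3-fold drug dilutions, 100 to 0.002 µg/ml. After 70 h, Alamar Blue was added for 2 h and fluorescence read (ex 536 nm, em 588 nm). IC50 by linear interpolation from sigmoid dose-inhibition curves.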
For orientation: Resazurin is reduced to fluorescent resorufin, in cell work by metabolically active cells.

Bounds are passed on as bounds.

Take `COc1cc(NC(C)CCCNC(=O)NCCCC(C)Nc2cc(OC)cc3cccnc23)c2ncccc2c1` (stereo unspecified): the selectivity ratio in data set [1] is greater than 28.1. Also, the IC50 with Plasmodium falciparum is 6.4 µM; with L6 it was greater than 180 µM.
With `COc1ccc(/C=C/C(=O)NCCCC(C)Nc2cc(OC)cc3cccnc23)cc1` (stereo unspecified), the selectivity ratio in data set [1] was greater than 19.4. Besides, the IC50 with Plasmodium falciparum was 12.4 µM; in the data set on L6, greater than 240 µM.
For the compound `COc1cc(NC(C)CCCNC(=O)/C=C/c2ccccc2)c2ncccc2c1` (stereo unspecified), the selectivity ratio in data set [1] was found to be 1.2. Moreover, the IC50 with Plasmodium falciparum turned out to be 15.1 µM; in the data set on L6 it was 18.5 µM.
On the same counts, the results for `COc1cc(NC(C)CCCNC(=O)/C=C/c2ccc(Cl)cc2)c2ncccc2c1` (stereo unspecified) are 1.2, 13.7 µM and 16.8 µM.
In the same order, the values of `COc1ccc(/C(=N/NC(=O)NNC(=O)NCCCC(C)Nc2cc(OC)cc3cccnc23)c2ccccc2)cc1` (stereo unspecified) are 2.9, 5.6 µM and 16 µM.
On to `COc1cc(NC(C)CCCNC(=O)NNC(=O)N(C)C(c2ccccc2)c2ccccc2)c2ncccc2c1` (stereo unspecified), for which the selectivity ratio in data set [1] is 1. The results for the IC50 in the data set with Plasmodium falciparum and in the data set on L6 were 10 µM and 10.4 µM, respectively.
In the same order, the values of `COc1cc(NC(C)CCCNC(=O)NNC(=O)NC(c2ccccc2)c2ccc(Cl)cc2)c2ncccc2c1` (stereo unspecified) are 1.1, 7.5 µM and 8.4 µM.
In the same order, the values of `COc1cc(NC(C)CCCNC(=O)NNC(=O)NCCCC(C)Nc2cc(OC)cc3cccnc23)c2ncccc2c1` (stereo unspecified) are 20.7, 3.7 µM and 76.6 µM.
Turning to `COc1cc(NC(C)CCCNC(=O)NNC(=O)Nc2ccc(Cl)c(C(F)(F)F)c2)c2ncccc2c1` (stereo unspecified), in the data set on Plasmodium falciparum, the half-inhibitory concentration (IC50) was found to be 15.2 µM.
Same read-out and setting: for `COc1cc(NC(C)CCCNC(=O)NNC(=O)NCCCO)c2ncccc2c1` (stereo unspecified) the value was 58.8 µM.
Consider `COc1cc(NC(C)CCCNC(=O)NNC(=O)NCCCCCO)c2ncccc2c1` (stereo unspecified), for which the IC50 in the data set with Plasmodium falciparum came out at 43.7 µM.
Consider `COc1cc(NC(C)CCCNC(=O)NNC(=O)N(CCO)CCO)c2ncccc2c1` (stereo unspecified), for which the selectivity ratio in data set [1] amounted to 4.3. In addition, the results for the IC50 in the data set on Plasmodium falciparum and in the data set with L6 were 41.4 µM and 178 µM, respectively.
As to `COc1cc(NC(C)CCCNC(=O)NNC(=O)NC(CO)(CO)CO)c2ncccc2c1` (stereo unspecified), the IC50 with Plasmodium falciparum was found to be 66.7 µM.
For `COc1cc(NC(C)CCCNC(=O)NC(c2ccccc2)c2ccc(Cl)cc2)c2ncccc2c1` (stereo unspecified), in data set [1], the selectivity ratio came out at 32.6. The IC50 turned out to be 4.3 µM in the data set with Plasmodium falciparum and 140 µM in the data set with L6.
On the same counts, the results for `COc1ccc(/C(=N/NC(=O)NCCCC(C)Nc2cc(OC)cc3cccnc23)c2ccccc2)cc1` (stereo unspecified) are greater than 47.6, 4.1 µM and greater than 195 µM.
In the same order, the values of `COc1cc(NC(C)CCCNC(=O)NCCNC(c2ccccc2)(c2ccccc2)c2ccccc2)c2ncccc2c1` (stereo unspecified) are greater than 114, 1.5 µM and greater than 171 µM.
Turning to `COc1cc(NC(C)CCCNC(=O)Nc2ccc(Cl)c(C(F)(F)F)c2)c2ncccc2c1` (stereo unspecified), the IC50 with Plasmodium falciparum was found to be 17.1 µM.
On to `COc1cc(NC(C)CCCNC(=O)Nc2cc(C(F)(F)F)cc(C(F)(F)F)c2)c2ncccc2c1` (stereo unspecified), for which the selectivity ratio in data set [1] turned out to be 1.3. Besides, the concentration for half-maximal inhibition (IC50) came out at 11.9 µM with Plasmodium falciparum and 14.9 µM in the data set on L6.
On the same counts, the results for `COc1cc(NC(C)CCCNC(=O)NNC(=O)Nc2ccc(C(F)(F)F)cc2)c2ncccc2c1` (stereo unspecified) are 1.4, 10.3 µM and 14.9 µM.
On the same counts, the results for `COc1cc(NC(C)CCCNC(=O)NNC(=O)Nc2ccc(Cl)cc2)c2ncccc2c1` (stereo unspecified) are 5.2, 17.8 µM and 91.9 µM.
In the same order, the values of `COc1cc(NC(C)CCCNC(=O)NNC(=O)Nc2cccc(Cl)c2)c2ncccc2c1` (stereo unspecified) are 3.9, 14.9 µM and 58.6 µM.
`COc1cc(NC(C)CCCNC(=O)NNC(=O)Nc2cccc(C(F)(F)F)c2)c2ncccc2c1` (stereo unspecified): the selectivity ratio in data set [1] worked out at 2.7. In addition, the concentration for half-maximal inhibition (IC50) with Plasmodium falciparum worked out at 11.8 µM; in the data set on L6, 32.1 µM.
In the same order, the values of `COc1cc(NC(C)CCCNC(=O)NNC(=O)Nc2ccc(Br)cc2)c2ncccc2c1` (stereo unspecified) are 2.2, 17.8 µM and 38.7 µM.
On to `COc1cc(NC(C)CCCNC(=O)NNC(=O)/C=C/c2cc(OC)c(OC)c(OC)c2)c2ncccc2c1` (stereo unspecified), for which, in data set [1], the selectivity ratio was found to be 30.7. In addition, the IC50 in the data set with Plasmodium falciparum turned out to be 4.5 µM; with L6, 138 µM.
In the same order, the values of `COc1cc(NC(C)CCCNC(=O)/C=C/c2cc(C(F)(F)F)cc(C(F)(F)F)c2)c2ncccc2c1` (stereo unspecified) are 14, 11.3 µM and 158 µM.
Turning to `COc1cc(NC(C)CCCNC(=O)/C=C/c2ccc(OC)c(OC)c2)c2ncccc2c1` (stereo unspecified), in data set [1], the selectivity ratio is greater than 18.5. Further, the IC50 with Plasmodium falciparum is 11.9 µM; in the data set on L6 it was greater than 220 µM.
In the case of `COc1cc(NC(C)CCCNC(=O)NNC(=O)/C=C/c2cccc(C(F)(F)F)c2)c2ncccc2c1` (stereo unspecified), in data set [1], the selectivity ratio is less than 0.5. The half-maximal inhibitory concentration (IC50) is greater than 19.4 µM in the data set on Plasmodium falciparum and 10.6 µM with L6.
Regarding `COc1cc(NC(C)CCCNC(=O)NNC(=O)NCCc2ccccc2)c2ncccc2c1` (stereo unspecified), the 50% inhibitory concentration (IC50) in the data set with Plasmodium falciparum was 27.1 µM.
Consider `COc1cc(NC(C)CCCNC(=O)NNC(=O)/C(C)=C/c2ccccc2)c2ncccc2c1` (stereo unspecified), for which the selectivity ratio in data set [1] came to 1.6. For the same compound, the results for the IC50 in the data set with Plasmodium falciparum and with L6 were 22.9 µM and 36.5 µM, respectively.
As to `COc1cc(NC(C)CCCNC(=O)/C(C)=C/c2ccccc2)c2ncccc2c1` (stereo unspecified), the concentration for half-maximal inhibition (IC50) was greater than 24.8 µM in the data set on Plasmodium falciparum and greater than 250 µM in the data set with L6.
In the same order, the values of `COc1cc(NC(C)CCCNC(=O)NNC(=O)/C=C/c2cc(C(F)(F)F)cc(C(F)(F)F)c2)c2ncccc2c1` (stereo unspecified) are greater than 17.1 µM and greater than 170 µM.
`COc1cc(NC(C)CCCNC(=O)/C=C/c2cccc(C(F)(F)F)c2)c2ncccc2c1` (stereo unspecified): the selectivity ratio in data set [1] turned out to be 1. Further, the concentration for half-maximal inhibition (IC50) in the data set on Plasmodium falciparum amounted to 15.6 µM; in the data set on L6 it was 16.2 µM.
In the case of `COc1cc(NC(C)CCCNC(=O)NNC(=O)/C=C/c2ccc3c(c2)OCO3)c2ncccc2c1` (stereo unspecified), the selectivity ratio in data set [1] is 0.8. In addition, the results for the IC50 in the data set on Plasmodium falciparum and with L6 were 20.4 µM and 15.5 µM, respectively.
With `COc1cc(NC(C)CCCNC(=O)NNC(=O)NC(c2ccccc2)c2ccccc2)c2ncccc2c1` (stereo unspecified), in the data set on Plasmodium falciparum, the IC50 was determined as 10.3 µM.
Regarding `COc1cc(NC(C)CCCNC(=O)NNC(=O)/C=C/c2ccccc2)c2ncccc2c1` (stereo unspecified), the selectivity ratio in data set [1] amounted to 0.8. Further, the half-inhibitory concentration (IC50) with Plasmodium falciparum is 17.2 µM; in the data set on L6 it was 13.9 µM.
On the same counts, the results for `COc1cc(NC(C)CCCNC(=O)NNC(=O)/C=C/c2ccc(OC)c(OC)c2)c2ncccc2c1` (stereo unspecified) are less than 1.9, greater than 19.7 µM and 37 µM.
As for `COc1cc(NC(C)CCCNC(=O)NNC(=O)NOCc2ccccc2)c2ncccc2c1` (stereo unspecified), the IC50 with Plasmodium falciparum turned out to be 20.8 µM.
Same read-out and setting: for `COc1cc(NC(C)CCCNC(=O)NNC(=O)NC2CCCC2)c2ncccc2c1` (stereo unspecified) the value was 75.4 µM; for `COc1cc(NC(C)CCCNC(=O)NNC(=O)NCc2ccccc2)c2ncccc2c1` (stereo unspecified), greater than 111 µM.
For `COc1cc(NC(C)CCCNC(=O)/C=C/c2ccc(C(F)(F)F)cc2)c2ncccc2c1` (stereo unspecified), the selectivity ratio in data set [1] came to 12.4. For the same compound, the IC50 was determined as 12.9 µM in the data set with Plasmodium falciparum and 160 µM with L6.
On the same counts, the results for `COc1cc(NC(C)CCCNC(=O)/C=C/c2cc(OC)c(OC)c(OC)c2)c2ncccc2c1` (stereo unspecified) are greater than 25.9, 8.1 µM and greater than 210 µM.
Take `COc1cc(NC(C)CCCNC(=O)NNC(=O)/C=C/c2ccccc2F)c2ncccc2c1` (stereo unspecified): the selectivity ratio in data set [1] is less than 1.2. Besides, the IC50 with Plasmodium falciparum was greater than 21.4 µM; with L6, 25.1 µM.
On the same counts, the results for `COc1cc(NC(C)CCCNC(=O)/C=C/c2ccccc2F)c2ncccc2c1` (stereo unspecified) are 0.3, 13.2 µM and 3.5 µM.
In the same order, the values of `COc1ccc(/C=C/C(=O)NNC(=O)NCCCC(C)Nc2cc(OC)cc3cccnc23)cc1` (stereo unspecified) are 0.2, 22.2 µM and 3.6 µM.
In the same order, the values of `COc1cc(NC(C)CCCNC(=O)/C=C/c2ccc3c(c2)OCO3)c2ncccc2c1` (stereo unspecified) are 1.3, 22.1 µM and 29 µM.
Turning to `COc1cc(NC(C)CCCNC(=O)NNC(=O)NC2CCCCC2)c2ncccc2c1` (stereo unspecified), the IC50 in the data set on Plasmodium falciparum amounted to 46.3 µM.
Regarding `COc1cc(NC(C)CCCNC(=O)NNC(=O)/C=C/c2ccc(C(F)(F)F)cc2)c2ncccc2c1` (stereo unspecified), in data set [1], the selectivity ratio is less than 1.5. Moreover, the IC50 was greater than 19.4 µM in the data set on Plasmodium falciparum and 28.3 µM in the data set with L6.
Consider `COc1cc(NC(C)CCCNC(=O)NNC(=O)/C=C/c2ccc(Cl)cc2)c2ncccc2c1` (stereo unspecified), for which the selectivity ratio in data set [1] was 0.3. Also, the half-maximal inhibitory concentration (IC50) was found to be 24.2 µM in the data set on Plasmodium falciparum and 7.3 µM in the data set with L6.
For the compound `COc1cc(NC(C)CCCNC(=O)NC2CCCCC2)c2ncccc2c1` (stereo unspecified), the IC50 with Plasmodium falciparum was determined as 42.1 µM.
`COc1cc(NC(C)CCCNC(=O)N(C2CCCCC2)C2CCCCC2)c2ncccc2c1` (stereo unspecified): the 50% inhibitory concentration (IC50) in the data set on Plasmodium falciparum turned out to be 8.1 µM.
For the compound `COc1cc(NC(C)CCCNC(=O)NC2CCCC2)c2ncccc2c1` (stereo unspecified), in the data set with Plasmodium falciparum, the IC50 came to 65.9 µM.
As to `COc1cc(NC(C)CCCNC(=O)NCc2ccncc2)c2ncccc2c1` (stereo unspecified), in the data set on Plasmodium falciparum, the IC50 worked out at 47.3 µM.
The same measure, in the same setting: in the case of `COc1cc(NC(C)CCCNC(=O)NCCO)c2ncccc2c1` (stereo unspecified) it was 27.4 µM; in that of `COc1cc(NC(C)CCCNC(=O)NCCCO)c2ncccc2c1` (stereo unspecified), 52.4 µM.
